Sampled rows, rich in hits. Any-hit rate of the full collection: about 3.5%.
KLK5 inh: human KLK5 protease inhibitors, primary screen, biochemical, 1536-well; Kallikrein-5 (Homo sapiens), Q9Y337; recombinant hK5, fluorogenic AMC substrate cleavage; inhibition, % at 5 µM; hit rate 0.59% among 210,000; AID 873, 2007;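 active means inhibition of 40% or more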;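 further: 0% = enzyme controls without compound and 100% = no-enzyme blanks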
STAT3 act: IL-6 driven STAT3 reporter potentiators, primary screen, U3A cells, luciferase, luminescence, MLSCN library | hit rate 0.91% among 190,000 | IL-6 STAT3-luciferase reporter; 100% = signal with IL-6 EC80 alone | activation (% of control), % at 5.6 µM;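 active means activation above the screen-wide mean of compound activation plus 3 SD, cut at about 130% in these data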;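 further: 0% = background luminescence of wells with medium and substrate only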
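Material: STAT3-luciferase reporter U3A cells. Controls: IL-6-treated wells, 100% activation. Read-out: % activation versus median of IL-6-stimulated wells. Probe or stimulus: IL-6 stimulus at 33 ng/mL final. Timing: compound 1 h, then IL-6 6 h at 37 °C. Signal: reporter luminescence signal.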
FXIa inh 1536: human FXIa protease inhibitors, primary screen, biochemical, 1536-well; hit rate 0.14% among 220,000; purified FXIa, Boc-Glu-Ala-Arg-AMC fluorogenic substrate; inhibition, % at 5 µM; Coagulation factor XI (Homo sapiens), P03951;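 active means inhibition of at least 40%; inactive means inhibition below 40%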;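 further: fluorescence of freed AMC excited at 355 nm; 0% = enzyme without compound and 100% = no enzyme blank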
thrombin 1536: human alpha-thrombin inhibitors, primary screen, counter-screen for coagulation protease inhibitor project, biochemical, 1536-well, fluorogenic AMC substrate; AID 1046, 2008; inhibition, % at 5 µM; hit rate 0.26% among 220,000; Boc-VPR-AMC fluorogenic substrate cleavage;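 active means inhibition at or above 40%; inactive means inhibition below 40%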;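 further: 0% = enzyme with no compound and 100% = wells without enzyme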
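Assay system: human alpha-thrombin enzyme. Reagent: Boc-VPR-AMC substrate, 15 µM final. Compound dosing: one concentration per compound, 5 µM, with 0.2% DMSO. Incubation: room-temperature reaction. Technique: AMC fluorescence, 355/460 nm. Measure: % inhibition relative to enzyme controls and enzyme-free blanks.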
FXIIa inh 1536: human FXIIa protease inhibitors, primary screen, biochemical, 1536-well; Coagulation factor XII (Homo sapiens), P00748; purified FXIIa, Boc-QGR-AMC fluorogenic substrate, 2 h; inhibition, % at 5 µM; hit rate 0.3% among 220,000; AID 800, 2007; in the data active means inhibition above about 40%;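 further: 0% = enzyme with no compound and 100% = blank without enzyme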
AHR act: AHR activators, primary screen, cell-based, luminescence, luciferase reporter, human. AHR-responsive luciferase reporter cells. activation, % at 5 µM. hit rate 2.5% among 320,000. AID 2796, 2010; in the data active means activation above about 47%;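 further: 0% = vehicle wells and 100% = reference agonist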
Target sequence (P35869 whole entry, looked up): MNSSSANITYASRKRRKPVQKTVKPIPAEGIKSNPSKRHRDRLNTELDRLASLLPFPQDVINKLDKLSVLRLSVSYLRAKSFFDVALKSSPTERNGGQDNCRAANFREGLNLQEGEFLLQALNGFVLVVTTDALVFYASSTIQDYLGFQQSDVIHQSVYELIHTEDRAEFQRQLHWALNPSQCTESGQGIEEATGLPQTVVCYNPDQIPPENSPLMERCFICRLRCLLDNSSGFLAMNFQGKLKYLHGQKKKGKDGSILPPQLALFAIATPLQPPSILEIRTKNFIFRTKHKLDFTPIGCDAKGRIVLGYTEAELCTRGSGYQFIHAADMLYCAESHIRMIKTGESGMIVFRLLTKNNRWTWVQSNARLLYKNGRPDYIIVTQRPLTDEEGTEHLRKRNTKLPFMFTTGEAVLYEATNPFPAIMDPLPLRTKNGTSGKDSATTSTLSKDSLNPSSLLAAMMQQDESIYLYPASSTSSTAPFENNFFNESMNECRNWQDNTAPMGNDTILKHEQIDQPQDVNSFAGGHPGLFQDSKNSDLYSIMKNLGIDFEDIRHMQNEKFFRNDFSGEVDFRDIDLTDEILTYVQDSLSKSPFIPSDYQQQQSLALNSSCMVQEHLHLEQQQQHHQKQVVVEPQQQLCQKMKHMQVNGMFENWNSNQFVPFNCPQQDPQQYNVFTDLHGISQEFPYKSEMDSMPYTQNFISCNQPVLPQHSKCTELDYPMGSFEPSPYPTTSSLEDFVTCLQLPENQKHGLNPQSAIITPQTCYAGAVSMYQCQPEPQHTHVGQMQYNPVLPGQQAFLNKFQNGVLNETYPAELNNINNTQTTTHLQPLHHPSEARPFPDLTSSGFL
The depositor's hits bear a star; . = no result shown.

SMILES	KLK5 inh	STAT3 act	FXIa inh 1536	thrombin 1536	FXIIa inh 1536	AHR act
Cc1c(NC(=O)Nc2ccc3c(c2)OCO3)cccc1[N+](=O)[O-]	.	.	.	.	.	31.0
O=C(Nc1ccccc1Oc1ccccc1)c1cccc([N+](=O)[O-])c1	2.3	100.7	-0.3	-2.3	-6.1	77.0*
O=C(/C=C/c1ccccc1)NC(=S)NNC(=O)Cc1cccs1	-102.7	105.1	-2.9	-1.8	9.2	48.5*
CCCNC(=S)N1CCC(NC(=O)Nc2ccc(C)cc2)CC1	6.3	105.6	0.4	-2.3	14.5	1.1
COc1ccc(-n2c(SCC(=O)N(C)c3ccccc3)nc3c([nH]c4ccccc43)c2=O)cc1OC	.	.	.	.	.	13.2
c1ccc2c(c1)nc(Nc1ccc3c(c1)OCO3)c1nnnn12	-3.3	102.8	-0.9	1.5	0.0	120.0*
COc1cccc(-c2noc(-c3ccc(Cl)nc3)n2)c1	-8.1	143.7*	-5.6	-4.0	3.5	53.6*
CCOc1ccccc1/C=C(/NC(=O)c1ccccc1)C(=O)NCC(=O)O	47.4*	102.3	16.0	11.1	2.3	18.3
CCn1c(CSc2nc3ccccc3[nH]2)nc2cc(C(=O)O)ccc21	5.7	118.3	-7.7	-3.4	-5.0	59.9*
CC(C)[C@H](NC(=O)[C@H](CCCN=C(N)N)NC(=O)NC(Cc1ccccc1)C(=O)O)C(=O)NC(C=O)CCCN=C(N)N (stereo partly specified)	32.4	101.3	43.4*	6.9	47.4*	-1.1
O=C(COC(=O)c1cccc(Br)c1)NCC1CCCO1 (stereo unspecified)	.	.	.	.	.	-3.0
Cc1nn(-c2ccccc2)c(Cl)c1C(=O)OC(C)C(=O)Nc1ccc2c(c1)OCO2 (stereo unspecified)	-10.7	97.9	16.7	1.4	17.9	65.6*
CCOC(=O)C1CCN(c2c(NCc3ccc(C(=O)Nc4ccc(C)cc4)cc3)c(=O)c2=O)CC1	3.7	.	4.9	-31.3	12.1	1.2
CN1/C(=C\C=O)C(C)(C)c2ccccc21	1.7	98.0	-0.3	-4.2	10.8	63.9*
Brc1cc2[nH]cnc2c2ccccc12	-29.4	130.4	-12.4	0.9	3.2	63.0*
CCCCCNC(=O)c1ccc2c(=O)n(CCCN3CCCC3=O)c(=S)[nH]c2c1	-4.5	105.0	-4.8	3.5	1.3	4.4
CNC(=O)N(O)C1N(/N=C/c2cc(Br)ccc2O)C(=S)SC1(C)C (stereo unspecified)	.	.	.	.	.	5.7
Cc1csc(SC(C)C(=O)NCc2ccc3c(c2)OCO3)n1 (stereo unspecified)	2.7	100.6	0.5	-12.8	5.5	4.5
CC(OC(=O)c1nn(C)c(=O)c2ccccc12)C(=O)Nc1ccc(S(N)(=O)=O)cc1 (stereo unspecified)	.	.	.	.	.	2.1
OC(CN1CCN(c2cccc(C(F)(F)F)c2)CC1)c1c[nH]c2ccccc12 (stereo unspecified)	0.5	134.9*	-23.9	-2.4	7.1	19.5
Cc1nc(SCc2nc3ccccc3[nH]2)c2oc3cc(Br)ccc3c2n1	.	.	.	.	.	77.1*
Cc1ccc(C(=O)NC(C)c2ccc(-n3ccnc3)cc2)c(C)c1 (stereo unspecified)	.	.	.	.	.	30.8
Cc1ccc(C)c(NC(=O)C(OC(=O)c2cnc(C)cn2)c2ccccc2)c1 (stereo unspecified)	.	.	.	.	.	69.9*
CC(Oc1ccccc1)C(=O)Nc1nc(-c2ccncc2)cs1 (stereo unspecified)	.	.	.	.	.	47.2*
Cc1cccc2[nH]c(SCC(=O)N3CCOCC3)nc12	-0.4	90.5	-3.4	0.6	7.2	6.6
SMILES	KLK5 inh	STAT3 act	FXIa inh 1536	thrombin 1536	FXIIa inh 1536	AHR act
COc1ccccc1-c1nc(NC(C)=O)n[nH]1	12.5	159.1*	2.9	-3.7	9.5	29.1
COc1ccc2oc(=O)c(/C(C)=N/Nc3ccccc3)cc2c1	1.6	98.6	0.2	-11.3	8.1	60.8*
O=C1c2ccccc2C(=O)N1CCc1ccccc1	.	.	.	.	.	60.3*
COc1ccc(Nc2nc3cc(C)ccc3cc2C#N)c(OC)c1	-2.9	100.2	-2.9	-17.2	2.8	9.3
COc1cc(CNc2nnnn2C)cc(OC)c1OC	.	.	.	.	.	7.5
CC(=O)Nc1c(C(N)=O)oc2ccc(Cl)cc12	22.3	.	28.4	32.2	29.9	1.6
CN(C)c1cc(N/N=C\c2ccccc2)nc(N(C)C)n1	-1.8	100.6	-3.8	-9.3	8.2	54.4*
Cc1cc(-c2nn3c(C)nnc3s2)ccc1NC(=O)C(C)(C)C	.	89.9	.	.	.	31.9
CCC(=O)NC(=S)Nc1cccc(NC(=O)c2ccccc2)c1	21.5	91.5	35.2	40.4*	34.6	2.7
CC(=O)c1cnc2cc(-c3ccc(Cl)cc3)nn2c1C	-11.5	101.2	3.7	2.6	11.3	71.1*
C/C(=N\NC(=O)c1ccccc1O)c1cccc(NC(=O)c2ccccc2)c1	.	.	.	.	.	52.6*
COc1ccccc1NC(=O)CSc1nc2n[nH]c(C)c2c(=N)n1-c1ccccc1Cl	-11.8	102.0	-2.1	-4.9	3.7	75.3*
O=C(N/N=C/c1ccc(OCc2cnc(Cl)s2)cc1)c1ccncc1	26.1	91.2	28.3	49.5*	66.2*	12.8
O=[N+]([O-])c1cnc(Nc2ccccc2)nc1Nc1ccccc1	.	.	.	.	.	7.7
O=C(CN1CCN(c2ccccn2)CC1)Nc1ccc([N+](=O)[O-])cc1C(=O)Nc1ccccc1F	.	.	.	.	.	47.8*
Cc1ccc(C(=O)NCCCN2CCOCC2)o1	28.1	94.6	17.1	25.4	11.3	-2.9
CCOC(=O)C1(CC)NC(c2ccc(OC)cc2OC)C2C(=O)N(C)C(=O)C21 (stereo unspecified)	5.0	99.3	2.1	-4.3	8.3	1.6
O=C(N/C(=C\c1cccnc1)C(=O)N1CCC(O)CC1)c1ccccc1	.	.	.	.	.	4.6
O=C(Nc1ccccc1-c1nc2ccccc2[nH]1)c1ccc(S(=O)(=O)N2CCCCC2)cc1	4.2	97.4	-10.1	-2.5	-6.8	.
COc1c(Br)cc(Br)cc1/C=N/NC(=O)c1ccncc1	3.2	91.5	-0.5	-4.0	6.7	57.5*
CCC(CO)Oc1cc(NCc2ccc(C(F)(F)F)cc2)c2ncn(C(C)C)c2c1 (stereo unspecified)	.	.	.	.	.	5.1
Cc1cc(O)ccc1Nc1nc(-c2sc(N)nc2C)cs1	17.8	80.9	5.1	11.3	16.0	-8.0
C=CCOc1c(Br)cc(CNn2c(C)n[nH]c2=S)cc1OC	.	.	.	.	.	48.4*
O=C(CCS(=O)(=O)c1ccccc1)N1CCN(c2ccc(F)cc2)CC1	.	.	.	.	.	11.1
CCOC(=O)COc1ccc2ccccc2c1/C=C/[N+](=O)[O-]	-21.9	91.1	3.0	-6.3	5.0	7.8
